These results are taken from ChEMBL document CHEMBL6120954, “Development of Fragment-Based Inhibitors of the Bacterial Deacetylase LpxC with Low Nanomolar Activity” (J Med Chem, 2024).

≈ marks a conversion by molar mass, not a printed value.

Sequence of Elastase (P14756 whole entry): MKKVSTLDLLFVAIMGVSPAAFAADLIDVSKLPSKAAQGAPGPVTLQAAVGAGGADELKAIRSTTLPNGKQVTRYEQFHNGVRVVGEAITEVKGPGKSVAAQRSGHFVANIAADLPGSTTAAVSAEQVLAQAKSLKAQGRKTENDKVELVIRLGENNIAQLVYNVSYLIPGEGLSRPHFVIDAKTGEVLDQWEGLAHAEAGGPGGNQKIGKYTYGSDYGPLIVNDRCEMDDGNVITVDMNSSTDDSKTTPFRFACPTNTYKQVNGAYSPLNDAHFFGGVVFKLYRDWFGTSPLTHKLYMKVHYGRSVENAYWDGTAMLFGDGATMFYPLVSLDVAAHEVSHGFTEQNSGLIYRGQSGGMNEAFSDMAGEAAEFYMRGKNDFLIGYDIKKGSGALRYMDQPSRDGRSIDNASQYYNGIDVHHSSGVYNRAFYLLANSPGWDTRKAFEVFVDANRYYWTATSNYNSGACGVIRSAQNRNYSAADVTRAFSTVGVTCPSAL

Tested on in the first series: not listed separately
As to the kind of experiment: Inhibition of Escherichia coli LpxC C63A mutant assessed as inhibition constant incubated for 30 mins by microplate reader analysis.
Details: not given
The method, boiled down: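 Purified E. coli LpxC C63A (15 nM final), expressed in E. coli BL21(DE3), with 25 μM UDP-3-O-[(R)-3-hydroxymyristoyl]-N-acetylglucosamine. Buffer was 40 mM MES pH 6.0, 80 μM DTT, 0.02% Brij 35 and 2% DMSO, with inhibitor at 20 nM–20 μM, for 30 min at 37 °C. The reaction was stopped with NaOH, neutralised with acetic acid, and product was derivatised with o-phthaldialdehyde/2-mercaptoethanol (ex 340, em 460 nm). Runs were done at least three times.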
As to `O=C(NO)[C@@H](OCc1ccc(C#Cc2ccc(CN3CCOCC3)cc2)cc1)[C@@H](O)COCc1ccccc1`, the Ki (usually a dissociation constant, usually derived from enzyme kinetics or from competition with a known ligand) came to 280 nM.

`O=C(NO)[C@H](CO)OCc1ccc(C#Cc2ccc(CN3CCOCC3)cc2)cc1`: the Ki was found to be 410 nM.

Regarding `O=C(NC[C@@H](OCc1ccc(C#Cc2ccc(CN3CCOCC3)cc2)cc1)C(=O)NO)c1cccc(-c2ccccc2)c1`, the Ki is above 2540 nM.

Consider `O=C(NC[C@H](OCc1ccc(C#Cc2ccc(CN3CCOCC3)cc2)cc1)C(=O)NO)c1ccc2[nH]ccc2c1`, for which the inhibition constant Ki is 9.46 nM.

On to `O=C(NC[C@@H](OCc1ccc(C#Cc2ccc(CN3CCOCC3)cc2)cc1)C(=O)NO)c1cc(-c2ccccc2)[nH]n1`, for which the Ki is above 2540 nM.

With `O=C(NC[C@H](OCc1ccc(C#Cc2ccc(CN3CCOCC3)cc2)cc1)C(=O)NO)c1cc2ccccc2[nH]1`, the Ki amounted to 87 nM.

With `O=C(NC[C@H](OCc1ccc(C#Cc2ccc(CN3CCOCC3)cc2)cc1)C(=O)NO)c1ccc(Oc2ccccc2)cc1`, the Ki is 323 nM.

Turning to `O=C(NO)[C@H](CN(Cc1ccccc1)Cc1ccccc1)OCc1ccc(C#Cc2ccc(CN3CCOCC3)cc2)cc1`, the Ki was above 2540 nM.

Turning to `O=C(NC[C@@H](OCc1ccc(C#Cc2ccc(CN3CCOCC3)cc2)cc1)C(=O)NO)c1ccc2[nH]ccc2c1`, the Ki came to 1150 nM.

A further series deals with Escherichia coli. As to the kind of experiment: Antibacterial activity against Escherichia coli BL21(DE3) assessed as inhibition of visible bacterial growth incubated for 20 hrs by microdilution method. The series is classed as functional.
Details: not given
The gist of the method: (§1)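 Broth microdilution in LB. Overnight cultures (37 °C, 200 rpm) were diluted 1:1000 and mixed with 2-fold compound dilutions in DMSO, giving 5 × 10⁵ cfu mL⁻¹, 5% DMSO and final compound concentrations of 64–0.016 μg mL⁻¹. Plates were incubated 20 h at 37 °C. MIC was the lowest concentration preventing visible growth, from at least three runs on separate days.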
Background: Broth dilution looks for growth in wells or tubes with falling amounts of substance.
Take `O=C(NC[C@H](OCc1ccc(C#Cc2ccc(CN3CCOCC3)cc2)cc1)C(=O)NO)c1ccccc1`: the MIC – broadly, the lowest concentration that inhibits growth of the organism – is above 16 µg/mL.

For `O=C(NC[C@@H](OCc1ccc(C#Cc2ccc(CN3CCOCC3)cc2)cc1)C(=O)NO)c1ccccc1`, the MIC was above 16 µg/mL.

As to `O=C(NO)[C@@H](OCc1ccc(C#Cc2ccc(CN3CCOCC3)cc2)cc1)[C@@H](O)COCc1ccccc1`, the MIC is 4 µg/mL (≈ 7.54 µM).

As for `O=C(NO)[C@H](CO)OCc1ccc(C#Cc2ccc(CN3CCOCC3)cc2)cc1`, the MIC is 32 µg/mL (≈ 78 µM).

For the molecule `O=C(NO)[C@H](CN(Cc1ccccc1)Cc1ccccc1)OCc1ccc(C#Cc2ccc(CN3CCOCC3)cc2)cc1`, the MIC is 8 µg/mL (≈ 13.6 µM).

Another series deals with Escherichia coli. As to the kind of experiment: Antibacterial activity against Escherichia coli D22 assessed as inhibition of visible bacterial growth incubated for 20 hrs by microdilution method. The series is classed as functional.
Details: not given
The gist of the method:
as §1
In the case of `O=C(NO)[C@@H](OCc1ccc(C#Cc2ccc(CN3CCOCC3)cc2)cc1)[C@@H](O)COCc1ccccc1`, the MIC was determined as 0.13 µg/mL (≈ 0.245 µM).

`O=C(NO)[C@H](CO)OCc1ccc(C#Cc2ccc(CN3CCOCC3)cc2)cc1`: the MIC amounted to 1 µg/mL (≈ 2.44 µM).

The next series relates to Escherichia coli. As to the kind of experiment: Antibacterial activity against Escherichia coli BL21(DE3) assessed as Diameter of inhibition zone incubated for 20 hrs by disc diffusion assay. The series is classed as functional.
Details: not given
The method, boiled down:
(§2)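 E. coli BL21(DE3) and the defective strain D22 were grown overnight in LB at 37 °C and 200 rpm, and 150 μL was spread on LB agar. Each compound (0.15 μmol in 10 or 15 μL DMSO) was spotted on 6 mm filter paper discs, with DMSO as negative and CHIR-090 as positive control. Plates were incubated overnight at 37 °C and the growth-inhibition zone diameter was measured.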
With `O=C(NO)[C@@H](COCc1ccccc1)OCc1ccc(C#Cc2ccc(CN3CCOCC3)cc2)cc1`, the “diameter of the inhibition zone (DIZ)” value is “<=6 mm”.

For `O=C(NO)[C@H](COCc1ccccc1)OCc1ccc(C#Cc2ccc(CN3CCOCC3)cc2)cc1`, the “diameter of the inhibition zone (DIZ)” value is given as “<=6 mm”.

Consider `O=C(NO)[C@@H](OCc1ccc(C#Cc2ccc(CN3CCOCC3)cc2)cc1)[C@@H](O)COCc1ccccc1`, for which the “diameter of the inhibition zone (DIZ)” value is 11.2 mm.

Regarding `O=C(NO)[C@H](CO)OCc1ccc(C#Cc2ccc(CN3CCOCC3)cc2)cc1`, the “diameter of the inhibition zone (DIZ)” value stood at 15.7 mm.

As for `O=C(NC[C@@H](OCc1ccc(C#Cc2ccc(CN3CCOCC3)cc2)cc1)C(=O)NO)c1cc(-c2ccccc2)[nH]n1`, the “diameter of the inhibition zone (DIZ)” value was “<=6 mm”.

`O=C(NO)[C@H](CN(Cc1ccccc1)Cc1ccccc1)OCc1ccc(C#Cc2ccc(CN3CCOCC3)cc2)cc1`: the “diameter of the inhibition zone (DIZ)” value is on record as “<=6 mm”.

The test system of the next series is Escherichia coli. The series is described as follows: Antibacterial activity against Escherichia coli D22 assessed as diameter of inhibition zone incubated for 20 hrs by disc diffusion assay. In kind it is functional.
Details: not given
The method, boiled down:
as §2
In general terms: A growth-free zone around the sample is the usual read-out of agar diffusion tests.
Regarding `O=C(NO)[C@@H](OCc1ccc(C#Cc2ccc(CN3CCOCC3)cc2)cc1)[C@@H](O)COCc1ccccc1`, the “diameter of the inhibition zone (DIZ)” value is 19.5 mm.

Regarding `O=C(NO)[C@H](CO)OCc1ccc(C#Cc2ccc(CN3CCOCC3)cc2)cc1`, the “diameter of the inhibition zone (DIZ)” value stood at 25.8 mm.

A further series deals with T1, UDP-3-O-acyl-N-acetylglucosamine deacetylase (Pseudomonas aeruginosa, UniProt B5ATN6).
T1 sequence (B5ATN6 whole entry): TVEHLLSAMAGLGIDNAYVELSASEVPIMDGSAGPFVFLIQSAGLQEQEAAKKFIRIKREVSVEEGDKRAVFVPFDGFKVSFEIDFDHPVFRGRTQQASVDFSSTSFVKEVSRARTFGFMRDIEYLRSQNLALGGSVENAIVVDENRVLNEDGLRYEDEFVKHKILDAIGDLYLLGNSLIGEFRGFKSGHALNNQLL
As to the kind of experiment: Inhibition of Pseudomonas aeruginosa LpxC.
Details: not given
The gist of the method: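 Buffer was 50 mM potassium phosphate pH 7.5, 80 μM DTT, 0.02% Brij 35 and 2% DMSO, with inhibitor at 5 nM–5 μM, for 30 min at 37 °C. The reaction was stopped with HCl. Substrate and product were quantified by LC–MS/MS MRM peak areas relative to the uninhibited reaction, in at least two runs.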
In the case of `CCc1ccc(-c2ccc(C(=O)N[C@H](C(=O)NO)[C@@H](C)NCc3ccccn3)cc2)cc1`, inhibition was half-maximal at 94.8 nM (IC50).

A further series has as its target Elastase (Pseudomonas aeruginosa (strain ATCC 15692 / PAO1 / 1C / PRS 101 / LMG12228), UniProt P14756). The series is described as follows: Inhibition of Pseudomonas aeruginosa PA14 LasB by FRET assay.
Details: not given
Consider `O=C(NO)[C@@H](OCc1ccc(C#Cc2ccc(CN3CCOCC3)cc2)cc1)[C@H](O)COCc1ccccc1`, for which the IC50 (commonly the concentration that gives 50% inhibition) amounted to 14800 nM.

In turn, `O=C(NO)[C@@H](OCc1ccc(C#Cc2ccc(CN3CCOCC3)cc2)cc1)[C@@H](O)COCc1ccccc1` showed an IC50 of 17700 nM.

For the next series, the target named is Elastase (Pseudomonas aeruginosa (strain ATCC 15692 / PAO1 / 1C / PRS 101 / LMG12228)) (UniProt P14756). The series is described as follows: Inhibition of Pseudomonas aeruginosa PA14 LasB at 20 uM by FRET assay relative to control.
Sequence of Elastase (Pseudomonas aeruginosa (strain ATCC 15692 / PAO1 / 1C / PRS 101 / LMG12228)) (P14756 198-498 limits assumed): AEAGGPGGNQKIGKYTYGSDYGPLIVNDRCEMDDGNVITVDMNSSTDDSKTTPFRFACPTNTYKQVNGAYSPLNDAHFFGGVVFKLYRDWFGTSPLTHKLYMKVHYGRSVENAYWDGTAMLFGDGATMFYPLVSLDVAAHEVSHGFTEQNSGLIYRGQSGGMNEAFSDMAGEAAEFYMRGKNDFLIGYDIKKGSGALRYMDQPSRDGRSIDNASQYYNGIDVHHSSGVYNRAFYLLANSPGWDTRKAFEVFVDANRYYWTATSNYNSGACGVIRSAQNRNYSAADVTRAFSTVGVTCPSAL
Details: not given
Regarding `O=C(NO)[C@@H](OCc1ccc(C#Cc2ccc(CN3CCOCC3)cc2)cc1)[C@H](O)COCc1ccccc1`, the inhibition (usually the share of the control response that was lost under treatment) was found to be 64.9%.

As for `O=C(NO)[C@H](OCc1ccc(C#Cc2ccc(CN3CCOCC3)cc2)cc1)[C@H](O)COCc1ccccc1`, the inhibition was below 10%.

With `Cc1noc(C)c1COC[C@H](O)[C@H](OCc1ccc(C#Cc2ccc(CN3CCOCC3)cc2)cc1)C(=O)NO`, the inhibition was below 10%.

The molecule `O=C(NO)[C@@H](OCc1ccc(C#Cc2ccc(CN3CCOCC3)cc2)cc1)[C@@H](O)COCc1ccccc1` displayed an inhibition of 61%.

`O=C(NC[C@H](OCc1ccc(C#Cc2ccc(CN3CCOCC3)cc2)cc1)C(=O)NO)c1ccc2[nH]ccc2c1` yielded an inhibition below 10%.

In the case of `O=C(NC[C@H](OCc1ccc(C#Cc2ccc(CN3CCOCC3)cc2)cc1)C(=O)NO)c1cc2ccccc2[nH]1`, the inhibition was below 10%.

On to `O=C(NC[C@H](OCc1ccc(C#Cc2ccc(CN3CCOCC3)cc2)cc1)C(=O)NO)c1ccc(Oc2ccccc2)cc1`, for which the inhibition was below 10%.

Turning to `O=C(NO)[C@H](CN(Cc1ccccc1)Cc1ccccc1)OCc1ccc(C#Cc2ccc(CN3CCOCC3)cc2)cc1`, the inhibition is below 10%.

Tested on in another series: not listed separately
As to the kind of experiment: Metabolic stability in CD-1 mouse microsome. The series is classed as ADME. As to conditions: microsomes.
`O=C(NC[C@H](OCc1ccc(C#Cc2ccc(CN3CCOCC3)cc2)cc1)C(=O)NO)c1ccc2[nH]ccc2c1`: the Stability result is given as “Stable”.

Consider `O=C(NC[C@H](OCc1ccc(C#Cc2ccc(CN3CCOCC3)cc2)cc1)C(=O)NO)c1cc[nH]n1`, for which the Stability result is given as “Stable”.

Tested on in a further series: not listed separately
The series is described as follows: Metabolic stability in CD-1 mouse liver S9 fraction assessed as half life in presence of NADPH by HPLC-MS/MS analysis. The series is classed as ADME, subcellular.
Details: not given
The gist of the method:
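Compound at 1 μM was incubated at 37 °C for 120 min with pooled mouse liver S9 (1 mg/mL), 2 mM NADPH, 1 mM UDPGA, 10 mM MgCl₂, 5 mM GSH and 0.1 mM PAPS. Aliquots taken at set times were quenched with 2 volumes of cold acetonitrile containing diphenhydramine internal standard and centrifuged. Remaining compound was quantified by HPLC–MS/MS to derive half-life, with testosterone, verapamil and ketoconazole as activity controls.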
For `O=C(NC[C@H](OCc1ccc(C#Cc2ccc(CN3CCOCC3)cc2)cc1)C(=O)NO)c1cc[nH]n1`, the t1/2 amounted to 1.07 h.
